Results as given in ChEMBL document CHEMBL2390928.
pEC50, pIC50: −log10 of the molar value.

Experiments:
[1] = Inhibition of bovine brain tubulin assembly after 20 mins by spectrophotometric analysis; set-up: species or system Bos taurus
Method in brief: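 Electrophoretically homogeneous bovine brain tubulin is used at 10 µM (1.0 mg/mL) with varying inhibitor concentrations. After 15 min preincubation at 30 °C, 0.4 mM GTP is added.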

Bos taurus = species on record: Bos taurus; assay: Displacement of [3H]-colchicine from bovine brain tubulin at 5 uM after 10 mins relative to control
Method in brief: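 Electrophoretically homogeneous bovine brain tubulin, 1.0 µM, incubated 10 min at 37 °C with 5.0 µM [3H]colchicine and 5.0 µM inhibitor; colchicine binding inhibition expressed as percent ± SD.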

HeLa [2] = assay: Cytotoxicity against human HeLa cells assessed as growth inhibition after 48 hrs by SRB assay; type: functional, cell-based
[3] = Induction of interphase microtubule depolymerization in rat A10 cells after 18 to 24 hrs by indirect immunofluorescence assay; type: cell-based
Method in brief: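 Rat aortic smooth muscle A-10 cells are treated for 18 h, fixed in cold methanol, and stained for microtubules with a β-tubulin antibody by indirect immunofluorescence. […] It is computed per experiment over a wide concentration range, from at least 3 independent experiments, and reported as mean ± SD.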

SK-OV-3 [4] = assay: Cytotoxicity against human SKOV3 cells assessed as growth inhibition after 48 hrs by SRB assay; type: functional, cell-based; settings: SK-OV-3, 48 h
HeLa [5] = assay: Resistance ratio of IC50 for human HeLa cells expressing beta-3 tubulin to IC50 for human HeLa cells; type: functional
Method in brief: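 HeLa WT βIII cells are HeLa cells transfected with the βIII-tubulin gene. IC50 in this line and in parental HeLa is taken from the sulforhodamine B assay (3–5 independent experiments). Rr is the βIII-line IC50 divided by the parental HeLa IC50.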

MDA-MB-435 = assay: Cytotoxicity against human MDA-MB-435 cells assessed as growth inhibition after 48 hrs by SRB assay; type: functional, cell-based; settings: MDA-MB-435, 48 h
[6] = Ratio of EC50 for induction of microtubule depolymerization in rat A10 cells to IC50 for human MDA-MB-435 cells
Method in brief: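 This ratio divides the A-10 EC50 by the MDA-MB-435 melanoma IC50. […] The IC50 is from the sulforhodamine B proliferation assay, 3–5 independent experiments.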

SK-OV-3 [7] = assay: Resistance ratio of IC50 for human SKOV3 cells expressing MDR1 to IC50 for human SKOV3 cells; type: functional
Method in brief: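 Relative resistance (Rr) is the IC50 in Pgp-expressing SK-OV-3 MDR-1-6/6 cells divided by the IC50 in parental SK-OV-3 cells.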

Row | pIC50 [1] | inhibition (Bos taurus) | Compound | pIC50 (HeLa [2]) | pEC50 [3] | pIC50 (SK-OV-3 [4]) | Ratio IC50 (HeLa [5]) | pIC50 (MDA-MB-435) | Ratio [6] | Ratio IC50 (SK-OV-3 [7])
1 | 5.59 | 70% | COc1ccc(N(C)c2nc(C)nc3[nH]ccc23)cc1 | – | – | – | – | – | – | –
2 | – | – | COc1ccc(/C=C\c2cc(OC)c(OC)c(OC)c2)cc1O [COMBRETASTATIN A4] | 8.33 | 7.89 | 8.01 | – | – | – | –
3 | 5.77 | 82% | CCOc1ccc(N(C)c2nc(N)nc3[nH]c4ccccc4c23)cc1 | 7.64 | 7.08 | 7.64 | 0.8 | 7.84 | 6.5 | 1.3
